# Measured values as given in ChEMBL document CHEMBL1145033, “2-Amino-3-benzoylthiophene allosteric enhancers of A1 adenosine agonist binding: new 3, 4-, and 5-modifications” (J Med Chem, 2003).
# Target: T1, Adenosine receptor A1 (Homo sapiens) (UniProt P30542)
# T1 sequence (whole entry): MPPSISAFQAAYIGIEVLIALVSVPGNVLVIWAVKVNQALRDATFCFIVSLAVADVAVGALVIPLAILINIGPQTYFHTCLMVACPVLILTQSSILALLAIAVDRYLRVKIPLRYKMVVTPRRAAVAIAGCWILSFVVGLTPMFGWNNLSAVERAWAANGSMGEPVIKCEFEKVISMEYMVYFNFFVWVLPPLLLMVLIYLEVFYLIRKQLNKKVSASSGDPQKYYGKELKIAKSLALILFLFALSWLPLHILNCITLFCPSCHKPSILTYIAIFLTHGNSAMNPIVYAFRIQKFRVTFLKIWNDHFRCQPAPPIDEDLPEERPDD
# Assay: Inhibition of antagonist [3H]-CPX binding to Adenosine A1 receptor membrane at 100 uM
# Procedure, shortened: (§1)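 Human A1AR membranes from CHO cells were incubated with 2 nM [3H]CPX and test agent (100 μM) for 90 min at room temperature. Inhibition of equilibrium antagonist binding was then measured.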
row,inhibition [%],SMILES
1,29,Nc1sc(Br)c(-c2cccc(C(F)(F)F)c2)c1C(=O)c1ccccc1

# Target: T1, Adenosine receptor A1 (Homo sapiens)
# Assay: Inhibition of antagonist [3H]CPX binding to Adenosine A1 receptor membrane at 100 uM
# Procedure, shortened: as §1
row,inhibition [%],SMILES
1,85,Cc1sc(N)c(C(=O)c2cccc(C(F)(F)F)c2)c1C

# Target: T1, Adenosine receptor A1 (Homo sapiens)
# Assay: Dissociation of [3H]N6-cyclohexyladenosine ([3H]CHA) from CHO-K1 membrane expressing human adenosine A1 receptor after treatment with allosteric enhancer at 100 uM and (R)-PIA
row,SMILES,Activity [%]
1,Nc1sc(Br)c(-c2ccc(-c3ccccc3)cc2)c1C(=O)c1ccccc1,42.7
2,Nc1sc(Br)c(-c2ccc(C(F)(F)F)cc2)c1C(=O)c1ccccc1,80.4
3,Nc1sc(-c2ccccc2)c(-c2ccc(Cl)cc2)c1C(=O)c1ccc(Cl)cc1,8.7
4,N#Cc1ccc(-c2c(Br)sc(N)c2C(=O)c2ccccc2)cc1,20.3
5,Nc1sc(-c2ccccc2)cc1C(=O)OCc1ccccc1,8
6,Cc1ccc(-c2c(-c3ccccc3)sc(N)c2C(=O)c2ccc(Cl)cc2)cc1,8.4
7,Cc1ccc(-c2c(-c3ccccc3)sc(N)c2C(=O)OCc2cccc(C(F)(F)F)c2)cc1,62.6
8,CCOC(=O)c1c(N)sc(Br)c1-c1cccc([N+](=O)[O-])c1,26
9,CCOC(=O)c1c(N)sc(-c2ccccc2)c1-c1ccc(Cl)cc1,42.1
10,Nc1sc(Br)c(-c2ccc([N+](=O)[O-])cc2)c1C(=O)c1ccccc1,68.3
11,Nc1sc(Br)c(-c2cccc(C(F)(F)F)c2)c1C(=O)c1ccccc1,91
12,Nc1sc(Br)c(-c2ccc3ccccc3c2)c1C(=O)c1ccccc1,49.7
13,Cc1sc(N)c(C(=O)c2cccc(C(F)(F)F)c2)c1C,19
14,Nc1sc(Br)c(-c2cccc([N+](=O)[O-])c2)c1C(=O)c1ccccc1,21.8

# Further lines, results first:
row,Activity [%],SMILES
1,13.4,Cc1ccc(-c2c(-c3ccccc3)sc(N)c2C(=O)c2ccccc2)cc1
2,10.5,Nc1sc(-c2ccccc2)c(-c2ccc(Cl)cc2)c1C(=O)c1ccc(-c2ccccc2)cc1
3,10.8,Nc1sc(-c2ccccc2)c(-c2ccccc2)c1C(=O)c1ccc(Cl)cc1
4,52.3,Nc1sc(-c2ccccc2)c(-c2ccccc2)c1C(=O)c1cccc2ccccc12
5,18.6,Nc1sc(-c2ccccc2)c(-c2ccccc2)c1C(=O)OCc1ccccc1
6,8.1,Cc1ccc(-c2c(-c3ccccc3)sc(N)c2C(=O)c2cccc(Cl)c2)cc1
7,14.1,Nc1sc(-c2ccccc2)c(-c2ccccc2)c1C(=O)N(Cc1ccccc1)Cc1ccccc1
8,10.7,Nc1sc(-c2ccccc2)c(-c2ccccc2)c1C(=O)c1ccccc1
9,5.6,Nc1sc(-c2ccccc2)c(-c2ccc(Cl)cc2)c1C(=O)c1ccccc1
10,3.6,Cc1ccc(-c2c(-c3ccccc3)sc(N)c2C(=O)c2ccc(-c3ccccc3)cc2)cc1
11,10.9,Cc1ccc(-c2c(-c3ccccc3)sc(N)c2C(=O)c2ccc3ccccc3c2)cc1
12,1.9,Cc1ccc(-c2c(-c3ccccc3)sc(N)c2C(=O)Cc2ccccc2)cc1
13,48,Nc1sc(-c2ccccc2)c(-c2ccccc2)c1C(=O)OCc1cccc(C(F)(F)F)c1
14,11.9,Nc1sc(-c2ccccc2)c(-c2ccc(Cl)cc2)c1C(=O)c1cccc2ccccc12
15,4.2,Nc1sc(-c2ccccc2)c(-c2ccccc2)c1C(=O)c1ccc2ccccc2c1
16,9.4,Nc1sc(-c2ccccc2)c(-c2ccccc2)c1C(=O)c1cccc(Cl)c1
17,1.5,Nc1sc(-c2ccccc2)c(-c2ccccc2)c1C(=O)c1ccc(-c2ccccc2)cc1

# Target: T2, Adenosine receptor A1 (Homo sapiens, UniProt P30542)
# T2 sequence (P30542 whole entry): T1 sequence (whole entry)
# Assay: Effective dose as dissociation of [3H]N6-cyclohexyladenosine ([3H]CHA) from CHO-K1 membrane after treatment with allosteric enhancer and (R)-PIA
row,EC50 [µM],SMILES
1,6.36,Nc1sc(Br)c(-c2cccc(C(F)(F)F)c2)c1C(=O)c1ccccc1
